Reference: ChEMBL document CHEMBL2311353, “Synthesis and antiproliferative activities of N-(naphthalen-2-yl)acetamide and N-(substituted phenyl)acetamide bearing quinolin-2(1H)-one and 3,4-dihydroquinolin-2(1H)-one derivatives” (Eur J Med Chem, 2013)

How the values were obtained:
MKN-45 = experiment: Antiproliferative activity against human MKN45 cells after 72 hrs by MTT assay; assay type: functional, cell-based; conditions: MKN-45, 72 h
Summary of the method: (§1)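 Log-phase cells were seeded, left overnight, then exposed to a range of compound concentrations for 72 h. MTT at 0.4 mg/mL in MEM was added for 2 h, and formazan was read at 570 nm. GI50 was taken from percent conversion relative to mock-treated controls.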

[1] = Antiproliferative activity against human Hep3B cells after 72 hrs by MTT assay; assay type: functional, cell-based, Hep 3B2; summary of the method: as §1
A498 = experiment: Antiproliferative activity against human A498 cells after 72 hrs by MTT assay; assay type: functional, cell-based; conditions: A498, 72 h; summary of the method: as §1
NCI-H661 = experiment: Antiproliferative activity against human NCI-H661 cells after 72 hrs by MTT assay; assay type: functional, cell-based; conditions: NCI-H661, 72 h; summary of the method: as §1
[2] = Antiproliferative activity against human NPC-TW01 cells after 72 hrs by MTT assay; assay type: functional, cell-based; conditions: NPC-TW01, 72 h; summary of the method: as §1

Row | SMILES | IC50 (MKN-45) [µM] | IC50 [1] [µM] | IC50 (A498) [µM] | IC50 (NCI-H661) [µM] | IC50 [2] [µM]
1 | O=C(COc1ccc2c(c1)NC(=O)CC2)Nc1ccccc1 | 32.4 | 27.2 | 12 | 21.8 | 16
2 | O=C(COc1ccc2c(c1)NC(=O)CC2)Nc1ccc(F)cc1 | 38.6 | 27 | 11.3 | 15.3 | 15.8
3 | COc1ccc(NC(=O)COc2ccc3c(c2)NC(=O)CC3)cc1 | 36.3 | 31.1 | 19.3 | 16.4 | 13.1
4 | O=C(COc1ccc2c(c1)NC(=O)CC2)Nc1ccc(-c2ccccc2)cc1 | 32.4 | 8.1 | 12 | 15.4 | 2.9
5 | O=C(COc1ccc2c(c1)NC(=O)CC2)Nc1ccc2ccccc2c1 | 26.9 | 19.2 | 8.6 | 11.2 | 8.9
